# Published values from different studies.
# Target: Ephrin type-B receptor 6 (EPHB6, Homo sapiens, UniProt O15197)
# One construct used (O15197 32-1021): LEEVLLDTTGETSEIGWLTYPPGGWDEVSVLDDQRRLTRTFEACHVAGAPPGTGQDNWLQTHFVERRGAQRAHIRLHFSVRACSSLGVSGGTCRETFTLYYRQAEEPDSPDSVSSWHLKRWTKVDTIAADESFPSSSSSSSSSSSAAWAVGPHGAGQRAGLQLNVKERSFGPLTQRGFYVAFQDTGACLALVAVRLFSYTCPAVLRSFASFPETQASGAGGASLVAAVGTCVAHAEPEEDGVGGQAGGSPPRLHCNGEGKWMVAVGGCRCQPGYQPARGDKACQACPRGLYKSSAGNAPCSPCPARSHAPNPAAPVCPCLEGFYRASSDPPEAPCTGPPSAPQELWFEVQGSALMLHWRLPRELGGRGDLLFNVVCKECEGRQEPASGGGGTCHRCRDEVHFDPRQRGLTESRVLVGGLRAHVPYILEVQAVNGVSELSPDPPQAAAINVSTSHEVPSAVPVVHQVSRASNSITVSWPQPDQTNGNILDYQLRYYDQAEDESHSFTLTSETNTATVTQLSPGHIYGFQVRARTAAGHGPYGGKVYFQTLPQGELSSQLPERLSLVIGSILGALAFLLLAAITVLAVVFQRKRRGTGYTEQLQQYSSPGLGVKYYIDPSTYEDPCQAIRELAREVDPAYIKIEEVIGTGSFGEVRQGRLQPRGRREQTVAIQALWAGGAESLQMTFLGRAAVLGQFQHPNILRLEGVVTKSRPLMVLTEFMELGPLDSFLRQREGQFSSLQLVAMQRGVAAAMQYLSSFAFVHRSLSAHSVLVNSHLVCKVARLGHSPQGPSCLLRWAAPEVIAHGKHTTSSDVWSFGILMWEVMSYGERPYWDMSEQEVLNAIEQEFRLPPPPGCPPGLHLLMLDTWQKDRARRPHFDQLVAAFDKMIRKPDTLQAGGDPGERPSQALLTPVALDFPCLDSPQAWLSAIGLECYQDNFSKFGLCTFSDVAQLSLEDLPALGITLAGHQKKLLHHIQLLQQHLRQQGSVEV
Compound,effect on,technique,tested at,remaining binding [%]
CNC(=O)c1ccc(Nc2ncc(C(F)(F)F)c(NCc3nccnc3N(C)S(C)(=O)=O)n2)cc1,cell-free assay,competition with immobilised ligand,0.1 µM,100
Cc1cnc(Nc2ccc(C(=O)N3CCC(N4CCCC4)CC3)cc2)nc1-c1cc2ccccc2s1,binding,competition with immobilised ligand,1 µM,3.3
CC1CCCN1c1nccc(-c2cnn3ncccc23)n1 (stereo not shown),binding,,1 µM,82
O=C(c1ccc(Nc2ncc(Cl)c(-c3cc4ccccc4s3)n2)cc1)N1CCC(N2CCCC2)CC1,binding,competition with immobilised ligand,1 µM,3.9
N[C@H]1CCN(c2nccc(-c3cnn4ncccc34)n2)C1,binding,,1 µM,56
O=C(Nc1c[nH]nc1C(=O)NC1CCNCC1)c1cc(F)cc(F)c1,binding,competition with immobilised ligand,1 µM,100
C=CC(=O)N1CCC(C(=O)NCC(=O)N2CCN(c3nc(-c4cnc(N)nc4C(F)F)nc(N4CCOCC4)n3)CC2)CC1,binding,competition with immobilised ligand,1 µM,65
O=C(Nc1cccnn1)N1CCC(=Cc2cccc(Oc3ccc(C(F)(F)F)cn3)c2)CC1,cell-free assay,competition with immobilised ligand,1 µM,100
COc1ccnn2ncc(-c3ccnc(N(C)C)n3)c12,binding,,1 µM,27
COc1cnc(Nc2cccc(S(N)(=O)=O)c2)nc1N1CCN(c2ccccc2)C(=O)C1,binding,competition with immobilised ligand,1 µM,90
O=C(O)[C@@H]1[C@@H](Cn2nnc3ccccc3c2=O)CC[C@H]1C(=O)c1ccc(OCCC2CCOCC2)cc1,cell-free assay,competition with immobilised ligand,1 µM,100
c1cnn2ncc(-c3ccnc(N4CCC45COC5)n3)c2c1,binding,,1 µM,63
O=C(NCCCN1CCOCC1)c1ccc(Nc2nccc(-c3cc4ccccc4s3)n2)cc1,binding,competition with immobilised ligand,1 µM,18
O=C(Nc1cccnn1)N1CC(C/C=C/c2cncc(Oc3ccc(C(F)(F)F)cn3)n2)C1,cell-free assay,competition with immobilised ligand,1 µM,87
CN(C)c1ncc(F)c(-c2cnn3ncccc23)n1,binding,,1 µM,77
C[C@H](NC(=O)c1cnc2n1[C@](C)(Cc1ccc(C#N)cc1)C(=O)N2c1cc(Cl)c(F)c(Cl)c1)C(=O)NC1(c2ccccn2)CC1,cell-free assay,competition with immobilised ligand,1 µM,100
FC(F)(F)Oc1cccc(-c2cnc3ccc(-c4ccncc4)nn23)c1,cell-free assay,competition with immobilised ligand,5 µM,9.3
COc1cnc(Nc2cccc(S(N)(=O)=O)c2)nc1N1CCN(c2ccccc2)CC1,binding,competition with immobilised ligand,1 µM,95
Cc1c[nH]c2nccc(Oc3c(F)cc(Nc4cc(Cl)nc(N)n4)cc3F)c12,cell-free assay,competition with immobilised ligand,0.1 µM,96
C[C@@H]1CCN(c2nccc(-c3cnn4ncccc34)n2)C1,binding,,1 µM,93
O=C(NC[C@@H]1[C@H]2CN(C(=O)OCc3cc(C(F)(F)F)cc(C(F)(F)F)c3)C[C@@H]12)c1ccc2[nH]nnc2c1,cell-free assay,competition with immobilised ligand,1 µM,100
CN(C)c1nccc(-c2cnc3ncccn23)n1,binding,,1 µM,45
